Series [1] can be described thus: In vivo pharmacokinetic parameters. As to conditions: parent 8b in rat after oral administration of the 8b salt, 20 mg/kg. The method in brief:
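Rats dosed orally at 20 mg/kg with the test form; parent compound measured in plasma. Parameters derived: Cmax, Tmax, half-life, volume of distribution, AUC0-t and calculated total clearance (ClT).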

The nature of series [2]: Human liver microsomal incubations. In kind it is in vitro ADME. In outline: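 Test compound at 1 µM incubated with human liver microsomes (1 mg/mL) plus NADPH; samples taken at 0, 10, 30 and 60 min; parent compound remaining measured.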
Background: Liver microsomes are a subcellular fraction often used to study metabolism.

The test system of series [3] is 3D7 strain of P. falciparum. Kind of series: In vitro antimalarial activity versus 3D7 Plasmodium falciparum. Particulars: 3D7, read-out: IC50 (nM) 3D7 ± SD, 3D7 strain of P. falciparum. In kind it is cell-based.

For the compound `Cc1c(-c2ccc(-c3ccc(OC(F)(F)F)cc3)nc2)[nH]c2ccccc2c1=O` [8b], the ClT in series [1] was determined as 4.605 mL/min/kg. Moreover, the “parent compound present after 60 min incubation” value in series [2] (1 μM, human liver microsomes 1 mg/mL, NADPH, 60 min) is listed as “Greater than 60%”. For the same compound, the CLint scaled at 1 µM in series [2] (human, liver microsomes) was determined as 1.78 mL/min/kg. For `CCOC(=O)c1c(-c2ccc(-c3ccc(OC(F)(F)F)cc3)nc2)[nH]c2ccccc2c1=O` [compound 21], in series [3], the half-maximal inhibitory concentration (IC50) came to 103 nM. Still for that read-out and setting: for `O=c1c(CO)c(-c2ccc(-c3ccc(OC(F)(F)F)cc3)nc2)[nH]c2ccccc12` [compound 22] the value was 987 nM.

A word on the CLint scaled: it is a measure of how fast metabolising enzymes remove a compound, apart from limits set by blood flow. Low values mean greater metabolic stability, high ones faster metabolism. A word on the IC50: it is the concentration that inhibits the measured activity by half.
